STAT1 activator – STAT1 signaling activators, primary screen, cell-based, HTS, luciferase reporter | NIH 3T3 STAT1-luciferase reporter, IFN-gamma, luminescence; 100% = IFN-gamma alone, no compound | activation (% of control), % at 5.5 µM | 200,000 tested, 2.6% active | AID 932, 2007;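 active = activation above the screen-wide mean activation plus 3 SD, cut at about 130% in these data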
APP 5'UTR act – activators of APP 5'UTR luciferase reporter, primary screen, SH-SY5Y cells; SH-SY5Y APP 5'UTR luciferase reporter, luminescence; zero percent = DMSO vehicle wells; activation, % at 2 µM; 190,000 tested, 1% active;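 active = activation above a set limit, based on mean plus 3 SD of controls, cut at about 140% in these data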
MDM2 E3 inh – MDM2-luciferase reporter signal enhancers, primary screen, MDM2 E3 ligase inhibitor project, cell-based, luminescence, 1536-well; AID 1230, 2008; E3 ubiquitin-protein ligase Mdm2 (Homo sapiens), Q00987; signal enhancement, % at 5 µM; cell-based MDM2 ubiquitination luciferase reporter, 2 h; 0 = plate control, 100 = twice control, blank-subtracted; 210,000 tested, 0.11% active;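 active = signal enhancement of 30% or more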;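 also: luminescence tracks abundance of the self-degrading MDM2-luciferase fusion protein; higher signal means inhibition of MDM2 E3 ligase activity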
Target sequence (Q00987 whole entry, looked up, the tested form may be a part): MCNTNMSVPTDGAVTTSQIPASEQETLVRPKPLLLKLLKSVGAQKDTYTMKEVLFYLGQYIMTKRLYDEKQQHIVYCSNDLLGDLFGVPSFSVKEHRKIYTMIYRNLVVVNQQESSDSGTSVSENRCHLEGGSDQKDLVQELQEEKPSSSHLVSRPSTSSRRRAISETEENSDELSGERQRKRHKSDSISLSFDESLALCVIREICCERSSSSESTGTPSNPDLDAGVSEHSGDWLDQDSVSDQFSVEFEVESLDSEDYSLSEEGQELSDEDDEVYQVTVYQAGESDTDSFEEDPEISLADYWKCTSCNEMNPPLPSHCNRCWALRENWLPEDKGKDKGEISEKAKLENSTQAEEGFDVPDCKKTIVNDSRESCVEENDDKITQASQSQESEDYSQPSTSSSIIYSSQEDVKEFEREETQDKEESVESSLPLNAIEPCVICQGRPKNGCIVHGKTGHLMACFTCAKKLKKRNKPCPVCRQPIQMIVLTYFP
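Test system: stable mammalian line carrying autodegrading MDM2–luciferase fusion reporter; quantity: 2000 cells in each well; times: 4 h cell settling then 2 h compound exposure, 37 °C; detection: luminescence with SteadyLite reagent, 15 min at room temperature; evaluation: percent signal gain over controls, blank-subtracted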
NF-kB neuron act – activators of NF-kB expression in neurons, primary screen, cell-based, HTS | human neuronal cells, NF-kB reporter expression; active compounds read high | fold change at 12.5 µM | 190,000 tested, 1.6% active; in the data active = fold change above about 3.3
AHR act – AHR activators, primary screen, cell-based, luminescence, luciferase reporter, human; AID 2796, 2010; activation, % at 5 µM; Aryl hydrocarbon receptor (Homo sapiens), P35869; 320,000 tested, 2.5% active; AHR-responsive luciferase reporter cells; in the data active = activation above about 47%
PERK inhibitor – block of dimerizer-induced PERK translation repression, primary screen, PERK inhibitor project, CHO PERK-DD cells, SEAP luminescence, HTS. inhibition, % at 5.6 µM. 220,000 tested, 0.17% active. Eukaryotic translation initiation factor 2-alpha kinase 3 (Homo sapiens), Q9NZJ5. CHO PERK-DD fusion, SEAP luminescence translation reporter;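 active = inhibition above the mean inhibition of all tested compounds plus 3 SD, set separately per screening campaign, cut at about 2.9% in these data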;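 also: PERK kinase domain activated by AP20187 dimerizer at 100 nM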
Hits are given with their value. A selection: hits, their analogues and other compounds. The true share with any hit is near 4.5%.

How did Cc1nc2c3cnn(-c4ccc(C)c(C)c4)c3ncn2n1 do in these assays?
STAT1 activator: 148.2; MDM2 E3 inh: inactive; NF-kB neuron act: 4.26; AHR act: inactive; PERK inhibitor: inactive

How did Cc1ccc2nc(N3C(=O)C(O)=C(C(=O)c4ccco4)C3c3cccs3)sc2c1 (stereo unspecified) do in these assays?
STAT1 activator: inactive; APP 5'UTR act: 170.5; MDM2 E3 inh: inactive; NF-kB neuron act: inactive; AHR act: inactive; PERK inhibitor: inactive

How did Cc1cc(C)n2nc(N)c(N=Nc3cccc(Cl)c3)c2n1 do in these assays?
STAT1 activator: inactive; APP 5'UTR act: inactive; MDM2 E3 inh: inactive; NF-kB neuron act: inactive; AHR act: inactive; PERK inhibitor: inactive

What do the screens show for `CCSc1nnc(NC(=O)/C=C/c2ccco2)s1`?
STAT1 activator: inactive; APP 5'UTR act: inactive; MDM2 E3 inh: inactive; NF-kB neuron act: inactive; AHR act: 60; PERK inhibitor: inactive

Results for CCO[C@@H]1OC(C(=O)N2CCN(C)CC2)=C[C@H](c2coc3ccccc3c2=O)[C@H]1CCCO ?
STAT1 activator: inactive; APP 5'UTR act: inactive; NF-kB neuron act: inactive; AHR act: inactive; PERK inhibitor: inactive

Results for CN(C)S(=O)(=O)c1ccc(C(=O)Nc2nc3ccccc3[nH]2)cc1 ?
STAT1 activator: 143.3; APP 5'UTR act: inactive; MDM2 E3 inh: inactive; NF-kB neuron act: inactive; AHR act: inactive; PERK inhibitor: inactive

How did COc1cccc2cc(/C(=N/O)c3ccccc3)oc12 do in these assays?
STAT1 activator: inactive; APP 5'UTR act: inactive; MDM2 E3 inh: inactive; NF-kB neuron act: inactive; AHR act: inactive; PERK inhibitor: inactive

What do the screens show for `CCC(NC(=O)c1ccc2nc(Cc3ccc(OC)cc3)oc2c1)c1ccncc1` (stereo unspecified)?
AHR act: inactive

What do the screens show for `COc1cc(CC(=O)Nc2sc3c(c2C(N)=O)CCCC3)cc(OC)c1OC`?
AHR act: inactive

What do the screens show for `Clc1ccc(-n2cc(COCc3ccccc3)nn2)cc1`?
STAT1 activator: inactive; APP 5'UTR act: 170; MDM2 E3 inh: inactive; NF-kB neuron act: 4.1; AHR act: inactive; PERK inhibitor: inactive

Results for O=C(NCCc1ccccc1)c1ccccc1NC(=O)C1CCCO1 (stereo unspecified) ?
STAT1 activator: 133.6; APP 5'UTR act: 157.6; MDM2 E3 inh: inactive; NF-kB neuron act: 3.44; AHR act: inactive; PERK inhibitor: inactive

How did Cc1cccc(NC(=O)NCc2cccnc2)c1C do in these assays?
AHR act: inactive

What do the screens show for `CCC(C)(C)C1CCC(=NNc2nc3ccccc3[nH]2)CC1` (stereo unspecified)?
STAT1 activator: inactive; APP 5'UTR act: inactive; MDM2 E3 inh: inactive; NF-kB neuron act: inactive; AHR act: 50; PERK inhibitor: inactive

What do the screens show for `NC(=O)CN(C/C=C/c1ccccc1)C/C=C/c1ccccc1`?
AHR act: 55.1

Results for Cc1ccccc1-c1noc(-c2ccccc2C(=O)N2CCCC2)n1 ?
STAT1 activator: inactive; APP 5'UTR act: inactive; MDM2 E3 inh: inactive; NF-kB neuron act: inactive; AHR act: inactive; PERK inhibitor: inactive

How did COc1ccc(-c2cc3c(nn2)-c2ccccc2C3=O)cc1 do in these assays?
STAT1 activator: inactive; APP 5'UTR act: inactive; MDM2 E3 inh: inactive; NF-kB neuron act: inactive; AHR act: inactive; PERK inhibitor: inactive

How did O=C(/C=C/c1ccccc1)CC(=O)c1ccccc1O do in these assays?
STAT1 activator: inactive; APP 5'UTR act: inactive; MDM2 E3 inh: inactive; NF-kB neuron act: inactive; AHR act: inactive; PERK inhibitor: inactive

What do the screens show for `COc1ccc(-c2noc3c2-c2nc(-c4ccc(Br)cc4)sc2CC3)cc1`?
AHR act: inactive

What do the screens show for `COc1ccc(/C=N/NC(=O)c2cccnc2)cc1CSc1nc2ccccc2s1`?
STAT1 activator: inactive; APP 5'UTR act: inactive; MDM2 E3 inh: inactive; NF-kB neuron act: inactive; AHR act: 54; PERK inhibitor: inactive

Results for O=C(Cn1nc(-c2ccccc2)oc1=O)OCC(=O)c1ccccc1 ?
AHR act: inactive

What do the screens show for `CCCOc1ccc(OCCSc2ncccn2)cc1`?
STAT1 activator: 135.2; APP 5'UTR act: inactive; MDM2 E3 inh: inactive; NF-kB neuron act: 4.24; AHR act: inactive; PERK inhibitor: inactive

How did CCc1ccc(-c2ccc(SCc3ccccn3)nn2)cc1 do in these assays?
STAT1 activator: 139.5; APP 5'UTR act: inactive; MDM2 E3 inh: inactive; NF-kB neuron act: inactive; AHR act: inactive; PERK inhibitor: inactive

Results for COc1ccc(OC)c(/C=C2\SC(N3CCCCC3)=NC2=O)c1 ?
AHR act: 74

What do the screens show for `c1cncc(CNc2nc(-c3cccnc3)nc3ccccc23)c1`?
AHR act: inactive

Results for CCCCC(=O)NCc1ccc(Cl)cc1 ?
STAT1 activator: inactive; APP 5'UTR act: inactive; MDM2 E3 inh: inactive; NF-kB neuron act: inactive; AHR act: inactive; PERK inhibitor: inactive

What do the screens show for `CC(C)n1nnnc1SCC(=O)c1ccc2c(c1)OCCO2`?
STAT1 activator: inactive; APP 5'UTR act: 155.5; MDM2 E3 inh: inactive; NF-kB neuron act: inactive; AHR act: inactive; PERK inhibitor: inactive

How did O=C(Nc1ccc(F)cc1)C1CCCCC1 do in these assays?
STAT1 activator: inactive; APP 5'UTR act: inactive; MDM2 E3 inh: inactive; NF-kB neuron act: inactive; AHR act: inactive; PERK inhibitor: inactive

How did CCN(CC)C(=O)Oc1ccc(Br)c2ccccc12 do in these assays?
STAT1 activator: inactive; APP 5'UTR act: inactive; MDM2 E3 inh: inactive; NF-kB neuron act: inactive; AHR act: inactive; PERK inhibitor: inactive

Results for O=C1CC(c2cccs2)Sc2nc3ccccc3n21 (stereo unspecified) ?
STAT1 activator: 129; APP 5'UTR act: inactive; MDM2 E3 inh: inactive; NF-kB neuron act: inactive; AHR act: inactive; PERK inhibitor: inactive

Results for Cc1ccc(S(=O)(=O)N2CCCOC2CNC(=O)C(=O)NCCc2c[nH]c3ccccc23)cc1 (stereo unspecified) ?
STAT1 activator: inactive; APP 5'UTR act: inactive; MDM2 E3 inh: inactive; NF-kB neuron act: inactive; AHR act: inactive; PERK inhibitor: inactive

From PubChem
